Test results as given in ChEMBL document CHEMBL1123623, “Synthesis of some [N-(2-haloalkyl)amino]tetralin derivatives as potential irreversible labels for bovine anterior pituitary D2 dopamine receptors” (J Med Chem, 1987).

How the values were obtained:
D(2) dopamine receptor [1] = target: T1, D(2) dopamine receptor (Bos taurus, UniProt P20288); assay: Ability to displace [3H]spiperone binding from anterior pituitary Dopamine receptor D2 in the absence of GTP; NA means inactive
Summary of the method: (§1)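 Bovine anterior pituitary membranes; displacement of [3H]spiperone (ca. 500 pM) with no GTP added. Specific binding defined with 3.3 μM (+)-butaclamol; buffer with 0.1% ascorbic acid in place of dithiothreitol. Triplicate points; IC50 corrected for [3H]spiperone concentration, plus pseudo Hill coefficient. Mean ± SEM (n ≥ 3) or mean ± range (n = 2).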

D(2) dopamine receptor [2] = target: T1, D(2) dopamine receptor; assay: Ability to displace [3H]spiperone binding from anterior pituitary Dopamine receptor D2 in the absence of GTP; summary of the method: as §1
D(2) dopamine receptor [3] = target: T1, D(2) dopamine receptor; assay: Ability to displace [3H]spiperone binding from anterior pituitary Dopamine receptor D2 in the presence of 100 uM GTP
Summary of the method: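 [3H]spiperone (ca. 500 pM) displacement in bovine anterior pituitary membranes in the presence of 100 μM GTP. Nonspecific binding set with 3.3 μM (+)-butaclamol; 0.1% ascorbic acid replaced dithiothreitol. Points in triplicate; IC50 corrected for radioligand concentration, with pseudo Hill coefficient. Mean ± SEM (n ≥ 3) or mean ± range (n = 2).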

T1 sequence (P20288 whole entry): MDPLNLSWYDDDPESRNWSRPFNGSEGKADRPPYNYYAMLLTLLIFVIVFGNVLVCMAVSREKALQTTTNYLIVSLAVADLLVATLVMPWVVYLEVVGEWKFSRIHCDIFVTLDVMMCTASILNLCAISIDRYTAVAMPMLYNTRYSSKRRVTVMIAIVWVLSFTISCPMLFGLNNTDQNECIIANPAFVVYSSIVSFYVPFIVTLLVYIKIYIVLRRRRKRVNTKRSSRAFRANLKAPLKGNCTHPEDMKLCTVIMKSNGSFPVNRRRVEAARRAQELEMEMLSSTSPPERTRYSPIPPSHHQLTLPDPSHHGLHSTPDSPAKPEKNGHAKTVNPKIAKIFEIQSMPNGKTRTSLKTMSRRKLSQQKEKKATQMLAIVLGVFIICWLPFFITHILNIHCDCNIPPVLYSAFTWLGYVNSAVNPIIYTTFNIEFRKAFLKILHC

Structure (SMILES) | IC50 (D(2) dopamine receptor [1]) | IC50 (D(2) dopamine receptor [2]) [nM] | IC50 (D(2) dopamine receptor [3]) [nM]
O=C(CCl)NC1CCc2cc(O)c(O)cc2C1 (stereo not given) | Not Active | – | –
CCCN(CCCl)C1CCc2cc(O)c(O)cc2C1 (stereo not given) | – | 76 | 260
CN(CCCl)C1CCc2cc(O)ccc2C1 (stereo not given) | – | 2970 | –
COc1cc2c(cc1OC)CC(NCCCl)CC2.Cl (stereo not given) | Not Active | – | –
CCCN(CCBr)C1CCc2cc(O)c(O)cc2C1 (stereo not given) | – | 1970 | > 100000
CCCN(CCCl)C1CCc2cc(OC)c(OC)cc2C1.Cl (stereo not given) | Not Active | – | –
Oc1cc2c(cc1O)CC(NCCBr)CC2 (stereo not given) | – | 170 | 420
COc1cc2c(cc1OC)CC(NCCO)CC2.Cl (stereo not given) | Not Active | – | –
CN(CCCl)C1CCc2c(ccc(O)c2O)C1 (stereo not given) | – | 32200 | > 100000
Oc1cc2c(cc1O)CC(NCCCl)CC2 (stereo not given) | – | 300 | > 100000
CN(CCCl)C1CCc2cc(O)c(O)cc2C1 (stereo not given) | – | 1820 | 3720
Br.CCCN(CC(C)Br)C1CCc2cc(O)c(O)cc2C1 (stereo not given) | Not Active | – | –
CCCN(CCO)C1CCc2cc(O)c(O)cc2C1 (stereo not given) | – | 420 | 2420
CC(Br)CNC1CCc2cc(O)c(O)cc2C1 (stereo not given) | – | 300 | 1010
CCCN(CCO)C1CCc2cc(OC)c(OC)cc2C1 (stereo not given) | Not Active | – | –
COc1cc2c(cc1OC)CC(NC(=O)CCl)CC2 (stereo not given) | Not Active | – | –
CCCN(C(=O)CCl)C1CCc2cc(OC)c(OC)cc2C1 (stereo not given) | Not Active | – | –
